Measured values published in ChEMBL document CHEMBL3297654, “Synthesis, antimicrobial and cytotoxic activities, and structure-activity relationships of gypsogenin derivatives against human cancer cells” (Eur J Med Chem, 2014).
Active and inactive are the calls of the source. The calls are words filed in the database; no cut-off is given here.

Experiments:
Caco-2 [1] = assay: Induction of necrosis in human Caco2 cells at 0.5 uM after 48 hrs by Hoechst 33258/propidium iodide staining based phase contrast microscopic analysis; format: functional
In short: (§1)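 Cells in 48-well plates treated with 0.5, 10, 20 or 40 µM for 24 and 48 h. Values are read at 48 h, 20 µM for test agents and 0.5 µM for controls. Staining is Hoechst 33258/propidium iodide double staining with fluorescence microscopy. Blue nuclei are viable or early-to-mid apoptotic, and pink nuclei are late apoptotic or necrotic. Apoptosis and necrosis are scored from chromatin condensation as % of cells. Cells are grown at 37 °C in 5% CO2 in RPMI, DMEM or McCoy's 5A with 10–15% heat-inactivated FCS.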

SAOS-2 [2] = assay: Induction of apoptosis in human Saos2 cells at 0.5 uM after 48 hrs by Hoechst 33258/propidium iodide staining based phase contrast microscopic analysis; format: functional; in short: as §1
SAOS-2 [3] = assay: Induction of necrosis in human Saos2 cells at 0.5 uM after 48 hrs by Hoechst 33258/propidium iodide staining based phase contrast microscopic analysis; format: functional; in short: as §1
HeLa [4] = assay: Induction of apoptosis in human HeLa cells at 0.5 uM after 48 hrs by Hoechst 33258/propidium iodide staining based phase contrast microscopic analysis; format: functional; in short: as §1
HL-60 [5] = assay: Induction of apoptosis in human HL60 cells at 0.5 uM after 48 hrs by Hoechst 33258/propidium iodide staining based phase contrast microscopic analysis; format: functional; in short: as §1
HT-29 [6] = assay: Antiproliferative activity against human HT-29 cells after 24 and 72 hrs by MTT assay; format: functional, cell-based
In short: (§2)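 ATCC human cell lines are kept in RPMI, DMEM or McCoy's 5A with 10–15% heat-inactivated FCS at 37 °C and 5% CO2. They are seeded at 1×10^4–1×10^5 cells/mL in 48-well plates and exposed to 0.5, 10, 20 or 40 µM. Viability is read by MTT (590 nm) at 24 and 72 h. Growth is expressed relative to untreated cells and IC50 is fitted, in triplicate.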

HL-60 [7] = assay: Antiproliferative activity against human HL60 cells after 24 and 72 hrs by MTT assay; format: functional, cell-based; in short: as §2
MCF7 [8] = assay: Induction of apoptosis in human MCF7 cells at 0.5 uM after 48 hrs by Hoechst 33258/propidium iodide staining based phase contrast microscopic analysis; format: functional; in short: as §1
HT-29 [9] = assay: Induction of necrosis in human HT-29 cells at 0.5 uM after 48 hrs by Hoechst 33258/propidium iodide staining based phase contrast microscopic analysis; format: functional; in short: as §1
Caco-2 [10] = assay: Antiproliferative activity against human Caco2 cells after 24 and 72 hrs by MTT assay; format: functional, cell-based; in short: as §2
HeLa [11] = assay: Induction of necrosis in human HeLa cells at 0.5 uM after 48 hrs by Hoechst 33258/propidium iodide staining based phase contrast microscopic analysis; format: functional; in short: as §1
MCF7 [12] = assay: Induction of necrosis in human MCF7 cells at 0.5 uM after 48 hrs by Hoechst 33258/propidium iodide staining based phase contrast microscopic analysis; format: functional; in short: as §1
[13] = Antiproliferative activity against human Saos2 cells after 24 and 72 hrs by MTT assay; format: functional, cell-based; details: SAOS-2; in short: as §2
Caco-2 [14] = assay: Induction of apoptosis in human Caco2 cells at 0.5 uM after 48 hrs by Hoechst 33258/propidium iodide staining based phase contrast microscopic analysis; format: functional; in short: as §1
HeLa [15] = assay: Antiproliferative activity against human HeLa cells after 24 and 72 hrs by MTT assay; format: functional, cell-based; in short: as §2
HT-29 [16] = assay: Induction of apoptosis in human HT-29 cells at 0.5 uM after 48 hrs by Hoechst 33258/propidium iodide staining based phase contrast microscopic analysis; format: functional; in short: as §1
HL-60 [17] = assay: Induction of necrosis in human HL60 cells at 0.5 uM after 48 hrs by Hoechst 33258/propidium iodide staining based phase contrast microscopic analysis; format: functional; in short: as §1
Cyberlindnera jadinii = assay: Antimicrobial activity against Candida utilis ATCC 9950 assessed as zone of inhibition at 100 mg for 24 hrs at 30 degC by disk diffusion test; format: functional, organism-based
In short: (§3)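 Yeast well-diffusion assay on Mueller Hinton agar following NCCLS disc susceptibility procedure. Compound stocks were 1000 µg/mL in DMSO. Yeast broth cultures (18–24 h) were adjusted to 0.5 McFarland, about 1×10^6 cells/mL. A 6 mm well was loaded with 30 µL compound. Plates were incubated at 30 °C for 24 h, and inhibition zones were measured in mm. C. glabrata and C. tropicalis were precultured in malt extract broth.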

Candida tropicalis = assay: Antimicrobial activity against Candida tropicalis assessed as zone of inhibition at 100 mg for 24 hrs at 30 degC by disk diffusion test; format: functional, organism-based; in short: as §3
Saccharomyces cerevisiae = assay: Antimicrobial activity against Saccharomyces cerevisiae ATCC 9763 assessed as zone of inhibition at 100 mg for 24 hrs at 30 degC by disk diffusion test; format: functional, organism-based; in short: as §3
Nakaseomyces glabratus = assay: Antimicrobial activity against Candida glabrata assessed as zone of inhibition at 100 mg for 24 hrs at 30 degC by disk diffusion test; format: functional, organism-based; in short: as §3
Klebsiella pneumoniae = assay: Antimicrobial activity against Klebsiella pneumoniae ATCC 13882 assessed as zone of inhibition at 10 mg for 24 hrs at 37 degC by disk diffusion test; format: functional, organism-based
In short: (§4)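 Agar well diffusion following NCCLS disc susceptibility guidance. Compounds were held as 1000 µg/mL stocks in DMSO. Broth cultures (18–24 h) were adjusted to 0.5 McFarland (1×10^8 cells/mL) and spread on Mueller Hinton agar. A 6 mm well was cut and filled with 30 µL compound. Plates were incubated 24 h at 37 °C, and the inhibition zone diameter was measured in mm.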

[18] = tested on: Staphylococcus epidermidis; assay: Antimicrobial activity against Staphylococcus epidermidis ATCC 12228 assessed as zone of inhibition at 10 mg for 24 hrs at 37 degC by disk diffusion test; format: functional
Escherichia coli = assay: Antimicrobial activity against Escherichia coli ATCC 25922 assessed as zone of inhibition at 10 mg for 24 hrs at 37 degC by disk diffusion test; format: functional, organism-based
Bacillus subtilis [19] = assay: Antimicrobial activity against Bacillus subtilis ATCC 6633 assessed as zone of inhibition at 10 mg by disk diffusion test; format: functional, organism-based
Micrococcus luteus [20] = assay: Antimicrobial activity against Micrococcus luteus ATCC 9341 assessed as zone of inhibition at 10 mg for 24 hrs at 30 degC by disk diffusion test; format: functional
Bacillus cereus = assay: Antimicrobial activity against Bacillus cereus ATCC 11778 assessed as zone of inhibition at 10 mg for 24 hrs at 30 degC by disk diffusion test; format: functional, organism-based
In short: (§5)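 Well diffusion on Mueller Hinton agar per NCCLS disc susceptibility tests. DMSO stocks were 1000 µg/mL. Bacterial broth cultures (18–24 h) were adjusted to 0.5 McFarland, about 1×10^8 cells/mL. A 6 mm well received 30 µL compound. Incubation was 24 h at 30 °C, and zone diameters were read in mm. B. thuringiensis was a fecal clinical isolate grown in nutrient broth.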

Staphylococcus aureus = assay: Antimicrobial activity against Staphylococcus aureus ATCC 25923 assessed as zone of inhibition at 10 mg for 24 hrs at 37 degC by disk diffusion test; format: functional
Salmonella typhimurium = assay: Antimicrobial activity against Salmonella typhimurium ATCC 14028 assessed as zone of inhibition at 10 mg for 24 hrs at 37 degC by disk diffusion test; format: functional; details: Salmonella enterica subsp. enterica serovar Typhimurium
Bacillus thuringiensis = assay: Antimicrobial activity against Bacillus thuringiensis assessed as zone of inhibition at 10 mg for 24 hrs at 30 degC by disk diffusion test; format: functional, organism-based; in short: as §5
Proteus vulgaris = assay: Antimicrobial activity against Proteus vulgaris ATCC 33420 assessed as zone of inhibition at 10 mg by disk diffusion test; format: functional, organism-based
Pseudomonas aeruginosa = assay: Antimicrobial activity against Pseudomonas aeruginosa ATCC 35032 assessed as zone of inhibition at 10 mg for 24 hrs at 37 degC by disk diffusion test; format: functional, organism-based; in short: as §4
Enterococcus faecalis [21] = assay: Antimicrobial activity against Enterococcus faecalis ATCC 29212 assessed as zone of inhibition at 10 mg for 24 hrs at 37 degC by disk diffusion test; format: functional; in short: as §4
Micrococcus luteus [22] = assay: Antimicrobial activity against Micrococcus luteus ATCC 9341 assessed as zone of inhibition at 15 mg for 24 hrs at 30 degC by disk diffusion test; format: functional; details: ATCC 9341, 24 h, read-out: DIZ
Bacillus subtilis [23] = assay: Antimicrobial activity against Bacillus subtilis ATCC 6633 assessed as zone of inhibition at 15 mgby disk diffusion test; format: functional
Enterococcus faecalis [24] = assay: Antimicrobial activity against Enterococcus faecalis ATCC 29212 assessed as zone of inhibition at 15 mg for 24 hrs at 37 degC by disk diffusion test; format: functional, organism-based
Micrococcus luteus [25] = assay: Antimicrobial activity against Micrococcus luteus ATCC 9341 assessed as zone of inhibition at 30 mg for 24 hrs at 30 degC by disk diffusion test; format: functional; details: ATCC 9341, 24 h, read-out: DIZ
MCF7 [26] = assay: Antiproliferative activity against human MCF7 cells after 24 and 72 hrs by MTT assay; format: functional, cell-based; in short: as §2

Compound: COc1cccc2c1C(=O)c1c(O)c3c(c(O)c1C2=O)C[C@@](O)(C(=O)CO)C[C@@H]3O[C@H]1C[C@H](N)[C@H](O)[C@H](C)O1 [DOXORUBICIN]
- Activity (Caco-2 [1]): 47%
- Activity (SAOS-2 [2]): 2%
- Activity (SAOS-2 [3]): 34%
- Activity (HeLa [4]): 2%
- Activity (HL-60 [5]): 2%
- IC50 (HT-29 [6]): 310 nM
- IC50 (HL-60 [7]): 330 nM
- Activity (MCF7 [8]): 1%
- Activity (HT-29 [9]): 49%
- IC50 (Caco-2 [10]): 350 nM
- Activity (HeLa [11]): 28%
- Activity (MCF7 [12]): 44%
- IC50 [13]: 330 nM
- Activity (Caco-2 [14]): 4%
- IC50 (HeLa [15]): 340 nM
- Activity (HT-29 [16]): 5%
- Activity (HL-60 [17]): 45%

Compound: NYSTATIN
- inhibition zone (IZ) (Cyberlindnera jadinii): 21 mm
- inhibition zone (IZ) (Candida tropicalis): 15 mm
- inhibition zone (IZ) (Saccharomyces cerevisiae): 15 mm
- inhibition zone (IZ) (Nakaseomyces glabratus): 16 mm

Compound: GENTAMICIN
- inhibition zone (IZ) (Klebsiella pneumoniae): 19 mm
- inhibition zone (IZ) [18]: 17 mm
- inhibition zone (IZ) (Escherichia coli): 21 mm
- inhibition zone (IZ) (Bacillus subtilis [19]): 20 mm
- inhibition zone (IZ) (Micrococcus luteus [20]): 15 mm
- inhibition zone (IZ) (Bacillus cereus): 24 mm
- inhibition zone (IZ) (Staphylococcus aureus): 20 mm
- inhibition zone (IZ) (Salmonella typhimurium): 16 mm
- inhibition zone (IZ) (Bacillus thuringiensis): 21 mm
- inhibition zone (IZ) (Proteus vulgaris): 24 mm
- inhibition zone (IZ) (Pseudomonas aeruginosa): 20 mm
- inhibition zone (IZ) (Enterococcus faecalis [21]): 11 mm

Compound: CC[C@H]1OC(=O)[C@H](C)[C@@H](O[C@H]2C[C@@](C)(OC)[C@@H](O)[C@H](C)O2)[C@H](C)[C@@H](O[C@@H]2O[C@H](C)C[C@H](N(C)C)[C@H]2O)[C@](C)(O)C[C@@H](C)C(=O)[C@H](C)[C@@H](O)[C@]1(C)O [ERYTHROMYCIN]
- zone of inhibition at 15000 µg/disc (Micrococcus luteus [22]): 30 mm
- diameter of the inhibition zone (DIZ) (Bacillus subtilis [23]): 25 mm
- diameter of the inhibition zone (DIZ) (Enterococcus faecalis [24]): inactive

Compound: O=C(N[C@H](CO)[C@H](O)c1ccc([N+](=O)[O-])cc1)C(Cl)Cl [CHLORAMPHENICOL]
- zone of inhibition at 30000 µg/disc (Micrococcus luteus [25]): 25 mm

Compound: CC1(C)S[C@@H]2[C@H](NC(=O)[C@H](N)c3ccccc3)C(=O)N2[C@H]1C(=O)O [AMPICILLIN]
- diameter of the inhibition zone (DIZ) (Klebsiella pneumoniae): inactive
- diameter of the inhibition zone (DIZ) (Escherichia coli): inactive
- diameter of the inhibition zone (DIZ) (Bacillus subtilis [19]): inactive
- diameter of the inhibition zone (DIZ) (Bacillus cereus): inactive
- diameter of the inhibition zone (DIZ) (Bacillus thuringiensis): inactive
- diameter of the inhibition zone (DIZ) (Proteus vulgaris): inactive
- diameter of the inhibition zone (DIZ) (Pseudomonas aeruginosa): inactive
- zone of inhibition at 10000 µg/disc (Enterococcus faecalis [21]; ATCC 29212, 24 h, read-out: DIZ): 14 mm

Compound: CC(=O)O[C@H]1C(=O)[C@@]2(C)[C@H]([C@H](OC(=O)c3ccccc3)[C@]3(O)C[C@H](OC(=O)[C@H](O)[C@@H](NC(=O)c4ccccc4)c4ccccc4)C(C)=C1C3(C)C)[C@]1(OC(C)=O)CO[C@@H]1C[C@@H]2O [PACLITAXEL]
- Activity (Caco-2 [1]): 2%
- Activity (SAOS-2 [2]): 42%
- Activity (SAOS-2 [3]): 1%
- Activity (HeLa [4]): 44%
- Activity (HL-60 [5]): 53%
- IC50 (MCF7 [26]): 330 nM
- IC50 (HT-29 [6]): 290 nM
- IC50 (HL-60 [7]): 320 nM
- Activity (MCF7 [8]): 50%
- Activity (HT-29 [9]): 2%
- IC50 (Caco-2 [10]): 310 nM
- Activity (HeLa [11]): 2%
- Activity (MCF7 [12]): 1%
- IC50 [13]: 350 nM
- Activity (Caco-2 [14]): 52%
- IC50 (HeLa [15]): 290 nM
- Activity (HT-29 [16]): 52%
- Activity (HL-60 [17]): 0%

Compound: CN(C)[C@@H]1C(O)=C(C(N)=O)C(=O)[C@@]2(O)C(O)=C3C(=O)c4c(O)cccc4[C@@](C)(O)[C@H]3C[C@@H]12 [TETRACYCLINE]
- zone of inhibition at 30000 µg/disc (Micrococcus luteus [25]): 26 mm
